Assay results as given in ChEMBL document CHEMBL4725234, “Structure-activity relationship analyses of fusidic acid derivatives highlight crucial role of the C-21 carboxylic acid moiety to its anti-mycobacterial activity” (Bioorg Med Chem, 2020).
Converted amounts (≈) assume the structure as drawn.

Key:
[1] = system: Mycobacterium tuberculosis; assay: Antimycobacterial activity against Mycobacterium tuberculosis H37Rv; assay type: functional
In short: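 Drug-sensitive M. tuberculosis H37Rv grown in a glycerol-containing medium; MIC99 is the minimum concentration that inhibits growth of 99% of the bacterial population.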

CHO-K1 = assay: Cytotoxicity against CHOK1 cells assessed as reduction in cell viability; assay type: cell-based; settings: Cricetulus griseus

| SMILES | MIC99 [1] [µM] | IC50 (CHO-K1) [µM] |
| --- | --- | --- |
| CCC(=O)O[C@@H]1CC[C@@]2(C)[C@@H](CC[C@@]3(C)[C@H]2[C@H](O)C[C@H]2/C(=C(\CCC=C(C)C)C(=O)NN)[C@@H](OC(C)=O)C[C@@]23C)[C@@H]1C | 15.6 (≈ 9.15 µg/mL) | – |
| CCCCCCCCCCCCCCCCNC(=O)/C(CCC=C(C)C)=C1\[C@@H](OC(C)=O)C[C@@]2(C)[C@H]1C[C@@H](O)[C@H]1[C@@]3(C)CC[C@@H](O)[C@@H](C)[C@@H]3CC[C@@]12C | > 125 | > 135 |
| CC(=O)O[C@H]1C[C@@]2(C)[C@@H](C[C@@H](O)[C@H]3[C@@]4(C)CC[C@@H](O)[C@@H](C)[C@@H]4CC[C@@]32C)/C1=C(\CCC=C(C)C)C(=O)N1CCC(O)CC1 | 40 (≈ 24 µg/mL) | – |
| CCCCC(=O)O[C@@H]1CC[C@@]2(C)[C@@H](CC[C@@]3(C)[C@H]2[C@H](O)C[C@H]2/C(=C(\CCC=C(C)C)C(=O)NN)[C@@H](OC(C)=O)C[C@@]23C)[C@@H]1C | 62.5 (≈ 38.4 µg/mL) | – |
| CC(=O)O[C@H]1C[C@@]2(C)[C@@H](C[C@@H](O)[C@H]3[C@@]4(C)CC[C@@H](OC(=O)c5ccc(S(C)(=O)=O)cc5)[C@@H](C)[C@@H]4CC[C@@]32C)/C1=C(\CCC=C(C)C)C(=O)O | 31.3 (≈ 21.9 µg/mL) | – |
| CC(=O)O[C@H]1C[C@@]2(C)[C@@H](C[C@@H](O)[C@H]3[C@@]4(C)CC[C@@H](O)[C@@H](C)[C@@H]4CC[C@@]32C)/C1=C(\CCC=C(C)C)C(=O)NCCN1CCOCC1 | > 125 | – |
| CC(=O)O[C@H]1C[C@@]2(C)[C@@H](C[C@@H](O)[C@H]3[C@@]4(C)CC[C@@H](O)[C@@H](C)[C@@H]4CC[C@@]32C)/C1=C(\CCC=C(C)C)C(=O)NN | 40 (≈ 21.2 µg/mL) | 112 |
| CC(=O)O[C@H]1C[C@@]2(C)[C@@H](C[C@@H](O)[C@H]3[C@@]4(C)CC[C@@H](OC(=O)c5ccc(C(F)(F)F)cc5)[C@@H](C)[C@@H]4CC[C@@]32C)/C1=C(\CCC=C(C)C)C(=O)O | > 125 | – |
| CC(=O)O[C@H]1C[C@@]2(C)[C@@H](C[C@@H](O)[C@H]3[C@@]4(C)CC/C(=N\O)[C@@H](C)[C@@H]4CC[C@@]32C)/C1=C(\CCC=C(C)C)C(=O)O | 2.5 (≈ 1.32 µg/mL) | 164 |
| CC(=O)O[C@H]1C[C@@]2(C)[C@@H](C[C@@H](O)[C@H]3[C@@]4(C)CC[C@@H](O)[C@@H](C)[C@@H]4CC[C@@]32C)/C1=C(\CCC=C(C)C)C(N)=O | > 125 | 113 |
| CCCCC(=O)O[C@@H]1CC[C@@]2(C)[C@@H](CC[C@@]3(C)[C@H]2[C@H](O)C[C@H]2/C(=C(\CCC=C(C)C)C(=O)NNS(C)(=O)=O)[C@@H](OC(C)=O)C[C@@]23C)[C@@H]1C | 62.5 (≈ 43.3 µg/mL) | – |
| CCC(=O)O[C@@H]1CC[C@@]2(C)[C@@H](CC[C@@]3(C)[C@H]2[C@H](O)C[C@H]2/C(=C(\CCC=C(C)C)C(=O)NNS(C)(=O)=O)[C@@H](OC(C)=O)C[C@@]23C)[C@@H]1C | 7.81 (≈ 5.19 µg/mL) | – |
| CC(=O)O[C@H]1C[C@@]2(C)[C@@H](C[C@@H](O)[C@H]3[C@@]4(C)CC[C@@H](O)[C@@H](C)[C@@H]4CC[C@@]32C)/C1=C(\CCC=C(C)C)C(=O)NS(=O)(=O)c1ccc(F)c(F)c1 | 20 (≈ 13.8 µg/mL) | 81.4 |
| CC[C@H]1CN2CCc3cc(OC)c(OC)cc3[C@@H]2C[C@@H]1C[C@H]1NCCc2cc(OC)c(OC)cc21 [EMETINE] | – | 0.4 |
| CC(=O)O[C@H]1C[C@@]2(C)[C@@H](C[C@@H](O)[C@H]3[C@@]4(C)CC[C@@H](O)[C@@H](C)[C@@H]4CC[C@@]32C)/C1=C(\CCC=C(C)C)C(=O)NNC(=O)c1cccs1 | 40 (≈ 25.6 µg/mL) | 78.8 |
| CC(=O)O[C@H]1C[C@@]2(C)[C@@H](C[C@@H](O)[C@H]3[C@@]4(C)CC[C@@H](O)[C@@H](C)[C@@H]4CC[C@@]32C)/C1=C(\CCC=C(C)C)C(=O)NS(=O)(=O)c1ccc(C#N)cc1 | 125 (≈ 85.1 µg/mL) | – |
| CC(=O)O[C@H]1C[C@@]2(C)[C@@H](C[C@@H](O)[C@H]3[C@@]4(C)CC[C@@H](O)[C@@H](C)[C@@H]4CC[C@@]32C)/C1=C(\CCC=C(C)C)C(=O)N/N=C/c1cccnc1 | 20 (≈ 12.4 µg/mL) | – |
| CC(=O)O[C@H]1C[C@@]2(C)[C@@H](C[C@@H](O)[C@H]3[C@@]4(C)CC[C@@H](O)[C@@H](C)[C@@H]4CC[C@@]32C)/C1=C(\CCC=C(C)C)C(=O)NNS(C)(=O)=O | 10 (≈ 6.09 µg/mL) | 92.2 |
| CC(=O)O[C@H]1C[C@@]2(C)[C@@H](C[C@@H](O)[C@H]3[C@@]4(C)CC[C@@H](O)[C@@H](C)[C@@H]4CC[C@@]32C)/C1=C(\CCC=C(C)C)C(=O)N/N=C/c1ccncc1 | 20 (≈ 12.4 µg/mL) | – |
| CO[C@H]1/C=C/O[C@@]2(C)Oc3c(C)c(O)c4c(O)c(c(/C=N/N5CCN(C)CC5)c(O)c4c3C2=O)NC(=O)/C(C)=C\C=C\[C@H](C)[C@H](O)[C@@H](C)[C@@H](O)[C@@H](C)[C@H](OC(C)=O)[C@@H]1C [RIFAMPIN] | 0.005 (≈ 0.00411 µg/mL) | – |
| CC(=O)O[C@H]1C[C@@]2(C)[C@@H](C[C@@H](O)[C@H]3[C@@]4(C)CC[C@@H](OC(=O)c5ccc(F)cc5)[C@@H](C)[C@@H]4CC[C@@]32C)/C1=C(\CCC=C(C)C)C(=O)O | > 125 | – |
| CC(=O)O[C@H]1C[C@@]2(C)[C@@H](C[C@@H](O)[C@H]3[C@@]4(C)CC[C@@H](O)[C@@H](C)[C@@H]4CC[C@@]32C)/C1=C(\CCC=C(C)C)C(=O)NS(=O)(=O)c1ccccc1 | > 125 | 96.1 |

| SMILES | MIC99 [1] [µM] | IC50 (CHO-K1) [µM] |
| --- | --- | --- |
| CCCCCCC(=O)O[C@@H]1CC[C@@]2(C)[C@@H](CC[C@@]3(C)[C@H]2[C@H](O)C[C@H]2/C(=C(\CCC=C(C)C)C(=O)O)[C@@H](OC(C)=O)C[C@@]23C)[C@@H]1C | 5 (≈ 3.14 µg/mL) | 36.2 |
| CC(=O)O[C@H]1C[C@@]2(C)[C@@H](C[C@@H](O)[C@H]3[C@@]4(C)CC/C(=N\OCc5ccccc5)[C@@H](C)[C@@H]4CC[C@@]32C)/C1=C(\CCC=C(C)C)C(=O)O | 40 (≈ 24.8 µg/mL) | – |
| CCO[C@H]1C[C@@]2(C)[C@@H](C[C@@H](O)[C@H]3[C@@]4(C)CC[C@@H](O)[C@@H](C)[C@@H]4CC[C@@]32C)/C1=C(\CCC=C(C)C)C(=O)O | 0.8 (≈ 0.402 µg/mL) | 48.1 |
| CC(=O)O[C@H]1C[C@@]2(C)[C@@H](C[C@@H](O)[C@H]3[C@@]4(C)CC[C@@H](O)[C@@H](C)[C@@H]4CC[C@@]32C)/C1=C(\CCC=C(C)C)C(=O)O [FUSIDIC ACID] | 0.6 (≈ 0.31 µg/mL) | > 194 |
| CCc1noc(/C(CCC=C(C)C)=C2\[C@@H](OC(C)=O)C[C@@]3(C)[C@H]2C[C@@H](O)[C@H]2[C@@]4(C)CC[C@@H](O)[C@@H](C)[C@@H]4CC[C@@]23C)n1 | > 125 | 71.7 |
| CC(C)=CCC/C(C(=O)NNS(C)(=O)=O)=C1/[C@@H](O)C[C@@]2(C)[C@H]1C[C@@H](O)[C@H]1[C@@]3(C)CC[C@@H](O)[C@@H](C)[C@@H]3CC[C@@]12C | 40 (≈ 22.7 µg/mL) | 32 |
| CC(=O)O[C@H]1C[C@@]2(C)[C@@H](C[C@@H](O)[C@H]3[C@@]4(C)CC[C@@H](O)[C@@H](C)[C@@H]4CC[C@@]32C)/C1=C(\CCC=C(C)C)C(=O)NCCO | > 125 | – |
| CC(=O)O[C@H]1C[C@@]2(C)[C@@H](C[C@@H](O)[C@H]3[C@@]4(C)CC[C@@H](O)[C@@H](C)[C@@H]4CC[C@@]32C)/C1=C(\CCC=C(C)C)C(=O)NC#N | 40 (≈ 21.6 µg/mL) | > 185 |
| CC(=O)O[C@H]1C[C@@]2(C)[C@@H](C[C@@H](O)[C@H]3[C@@]4(C)CC[C@@H](O)[C@@H](C)[C@@H]4CC[C@@]32C)/C1=C(\CCC=O)C(=O)O | 40 (≈ 19.6 µg/mL) | – |
| CC(=O)O[C@H]1C[C@@]2(C)[C@@H](C[C@@H](OC(C)=O)[C@H]3[C@@]4(C)CC[C@@H](OC(C)=O)[C@@H](C)[C@@H]4CC[C@@]32C)/C1=C(\CCC=C(C)C)C(=O)O | 52.5 (≈ 31.5 µg/mL) | – |
| CO/N=C1\CC[C@@]2(C)[C@@H](CC[C@@]3(C)[C@H]2[C@H](O)C[C@H]2/C(=C(\CCC=C(C)C)C(=O)O)[C@@H](OC(C)=O)C[C@@]23C)[C@@H]1C | 20 (≈ 10.9 µg/mL) | – |
| CCCCCCCCCC(=O)O[C@@H]1CC[C@@]2(C)[C@@H](CC[C@@]3(C)[C@H]2[C@H](O)C[C@H]2/C(=C(\CCC=C(C)C)C(=O)O)[C@@H](OC(C)=O)C[C@@]23C)[C@@H]1C | > 125 | – |
| CC(=O)O[C@H]1C[C@@]2(C)[C@@H](C[C@@H](O)[C@H]3[C@@]4(C)CCC(=O)[C@@H](C)[C@@H]4CC[C@@]32C)/C1=C(\CCC=C(C)C)C(=O)NNS(C)(=O)=O | 62.5 (≈ 37.9 µg/mL) | – |
| CC(=O)O[C@H]1C[C@@]2(C)[C@@H](C[C@@H](O)[C@H]3[C@@]4(C)CC[C@@H](O)[C@@H](C)[C@@H]4CC[C@@]32C)/C1=C(\CCC=C(C)C)C(=O)N1CC(O)C1 | 40 (≈ 22.9 µg/mL) | – |
| CC(=O)O[C@H]1C[C@@]2(C)[C@@H](C[C@@H](O)[C@H]3[C@@]4(C)CC[C@@H](OC(=O)c5ccncc5)[C@@H](C)[C@@H]4CC[C@@]32C)/C1=C(\CCC=C(C)C)C(=O)O | 31.3 (≈ 19.5 µg/mL) | – |
| CC(=O)O[C@H]1C[C@@]2(C)[C@@H](CC(=O)[C@H]3[C@@]4(C)CCC(=O)[C@@H](C)[C@@H]4CC[C@@]32C)/C1=C(\CCC=C(C)C)C(=O)O | 11.9 (≈ 6.1 µg/mL) | – |
| CC(=O)O[C@H]1C[C@@]2(C)[C@@H](C[C@@H](O)[C@H]3[C@@]4(C)CC[C@@H](OC(=O)c5ccc(Br)cc5)[C@@H](C)[C@@H]4CC[C@@]32C)/C1=C(\CCC=C(C)C)C(=O)O | > 125 | – |
| CC(=O)O[C@H]1C[C@@]2(C)[C@@H](C[C@@H](O)[C@H]3[C@@]4(C)CC[C@@H](O)[C@@H](C)[C@@H]4CC[C@@]32C)C1=O | > 125 | – |
| CC(=O)O[C@H]1C[C@@]2(C)[C@@H](C[C@@H](O)[C@H]3[C@@]4(C)CC[C@@H](OC(=O)c5ccc(C)cc5)[C@@H](C)[C@@H]4CC[C@@]32C)/C1=C(\CCC=C(C)C)C(=O)O | 31.3 (≈ 19.9 µg/mL) | – |
| CC(=O)O[C@H]1C[C@@]2(C)[C@@H](C[C@@H](O)[C@H]3[C@@]4(C)CC[C@@H](OC(=O)c5ccc([N+](=O)[O-])cc5)[C@@H](C)[C@@H]4CC[C@@]32C)/C1=C(\CCC=C(C)C)C(=O)O | > 125 | – |
| COc1ccc(S(=O)(=O)NC(=O)/C(CCC=C(C)C)=C2\[C@@H](OC(C)=O)C[C@@]3(C)[C@H]2C[C@@H](O)[C@H]2[C@@]4(C)CC[C@@H](O)[C@@H](C)[C@@H]4CC[C@@]23C)cc1 | 31.3 (≈ 21.5 µg/mL) | – |
